“Also recorded” adds a separate entry of the source.
Experiments:
[1] = target: T1, human sGC with ferric heme (Fe3+-sGC) (Homo sapiens, UniProt Q02153); assay: cGMP-forming activity of purified sGC with ferric heme; type: biochemical; details: for activation of Fe3+-sGC: 100 μM, Fig. 2B; for shape of the activation curve: dose-dependent activation of sGC with ferric heme, Fig. 3
T1 sequence (Q02153 1-619): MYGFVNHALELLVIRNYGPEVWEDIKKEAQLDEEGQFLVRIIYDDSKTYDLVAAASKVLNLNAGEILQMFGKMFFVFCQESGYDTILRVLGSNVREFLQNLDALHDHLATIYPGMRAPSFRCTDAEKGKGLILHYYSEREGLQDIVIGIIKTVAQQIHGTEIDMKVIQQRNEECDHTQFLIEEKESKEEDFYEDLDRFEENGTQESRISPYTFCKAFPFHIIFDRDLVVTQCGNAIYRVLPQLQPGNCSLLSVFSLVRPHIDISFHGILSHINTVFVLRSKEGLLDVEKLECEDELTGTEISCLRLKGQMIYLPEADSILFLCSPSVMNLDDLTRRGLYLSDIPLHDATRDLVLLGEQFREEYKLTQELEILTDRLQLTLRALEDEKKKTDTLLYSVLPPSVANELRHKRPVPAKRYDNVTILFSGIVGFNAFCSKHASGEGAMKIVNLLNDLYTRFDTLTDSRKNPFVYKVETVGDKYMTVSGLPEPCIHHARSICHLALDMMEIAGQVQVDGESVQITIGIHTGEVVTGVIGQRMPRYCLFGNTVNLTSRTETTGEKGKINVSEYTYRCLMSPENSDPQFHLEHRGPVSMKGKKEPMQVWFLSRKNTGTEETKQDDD
T1 sequence (Q02108 1-690 partner): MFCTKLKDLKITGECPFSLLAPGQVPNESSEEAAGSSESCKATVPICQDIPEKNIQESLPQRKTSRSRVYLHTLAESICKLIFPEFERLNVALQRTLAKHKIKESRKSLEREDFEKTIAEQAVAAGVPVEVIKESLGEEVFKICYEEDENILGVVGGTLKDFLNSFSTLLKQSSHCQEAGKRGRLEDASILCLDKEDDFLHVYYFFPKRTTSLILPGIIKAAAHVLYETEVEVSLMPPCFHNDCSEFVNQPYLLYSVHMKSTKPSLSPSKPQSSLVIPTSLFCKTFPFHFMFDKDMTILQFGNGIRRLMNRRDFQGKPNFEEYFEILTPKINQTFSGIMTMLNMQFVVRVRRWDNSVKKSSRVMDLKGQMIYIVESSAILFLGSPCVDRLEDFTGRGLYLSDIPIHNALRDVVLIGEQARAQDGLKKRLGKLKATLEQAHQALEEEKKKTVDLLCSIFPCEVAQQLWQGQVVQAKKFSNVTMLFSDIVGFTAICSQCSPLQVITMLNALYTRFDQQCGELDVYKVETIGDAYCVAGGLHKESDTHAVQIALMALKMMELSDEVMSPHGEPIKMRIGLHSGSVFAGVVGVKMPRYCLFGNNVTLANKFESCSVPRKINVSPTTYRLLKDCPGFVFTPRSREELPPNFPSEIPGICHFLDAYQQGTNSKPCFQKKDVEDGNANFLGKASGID

sGC [2] = target: T2, sGC (Homo sapiens, UniProt Q02153); type: biochemical; details: 100 μM screening on Fe2+-sGC and Fe3+-sGC (Fig. 2)
T2 sequence (Q02153 1-619): T1 sequence (Q02153 1-619)
T2 sequence (Q02108 1-690 partner): T1 sequence (Q02108 1-690 partner)
Summary of the method: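 Human α1/β1 sGC from Sf9 cells was purified on DEAE, Ni-agarose and gel filtration. The ferric form was made by adding 10 μM ODQ at pre-incubation. Then 15 min at 37 °C with 1 mM GTP/[α-32P]GTP; zinc carbonate stop; [32P]cGMP measured.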

sGC [3] = details: cited from earlier work
[4] = target: T3, human sGC with ferrous heme (Fe2+-sGC) (Homo sapiens, UniProt Q02153); assay: cGMP-forming activity of purified sGC with ferrous heme; type: biochemical; details: 100 μM, Fig. 2A
T3 sequence (Q02153 1-619): T1 sequence (Q02153 1-619)
T3 sequence (Q02108 1-690 partner): T1 sequence (Q02108 1-690 partner)
Summary of the method: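 Ferrous-heme human α1/β1 sGC, expressed in Sf9 cells and purified through DEAE, Ni-agarose and Superdex 200. Reaction started at 37 °C with 1 mM GTP/[α-32P]GTP (~100000 cpm) for 15 min. Stopped by zinc carbonate precipitation; [32P]cGMP formed.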

Cc1ccc(C)c(N(CCCC(C)(C)C(=O)O)C(=O)CCCC(=O)O)c1 [Compound 10e, 5-(4-carboxy-N-(2,5-dimethylphenyl)butanamido)-2,2-dimethylpentanoic acid]
activation of Fe3+-sGC [1]: weak, yet statistically significant activation

Cc1ccc(C(C)C)c(OCCCC(C)(C)C(=O)O)c1 [Compound 7c, 5-(2-isopropyl-5-methylphenoxy)-2,2-dimethylpentanoic acid]
shape of the activation curve [1]: bell-shaped curve | sGC activation (sGC [2]): activated both Fe^2+-sGC and Fe^3+-sGC; also recorded: well tolerated

Cc1ccc(C)c(OCCCC(=O)O)c1 [Compound 4b, 4-(2,5-dimethylphenoxy)butanoic acid]
sGC activation (sGC [2]): not conducive to sGC activation

O=C(O)CCCCN(CCc1ccccc1OCc1ccc(CCc2ccccc2)cc1)Cc1ccc(C(=O)O)cc1 [cinaciguat]
estimated EC50 (sGC [3]): low nanomolar range

CCCCCCC(CCCOc1cc(C)ccc1C)C(=O)O (centres unmarked) [Compound 15b, 2-(3-(2,5-dimethylphenoxy)propyl)octanoic acid]
shape of the activation curve [1]: bell-shaped curve | sGC activation (sGC [2]): activated both Fe^2+-sGC and Fe^3+-sGC

CCC(CCCOc1cc(C)ccc1C)C(=O)O (centres unmarked) [Compound 15a, 5-(2,5-dimethylphenoxy)-2-ethylpentanoic acid]
activation of Fe3+-sGC [1]: significantly hampered the activation | activation of Fe2+-sGC [4]: blocked the activation

Cc1ccc(C)c(N(CCCC(C)(C)C(=O)O)C(=O)CCCCC(=O)O)c1 [Compound 10f, 6-((4-carboxy-4-methylpentyl)(2,5-dimethylphenyl)amino)-6-oxohexanoic acid]
activation of Fe3+-sGC [1]: weak, yet statistically significant activation

O=C(O)CCCCCOc1ccccc1 [Compound 8b, 6-phenoxyhexanoic acid]
sGC activation (sGC [2]): does not activate sGC

Cc1ccc(C)c(OCCCCC(=O)O)c1 [Compound 4c, 5-(2,5-dimethylphenoxy)pentanoic acid]
shape of the activation curve [1]: typical S-shaped pattern | sGC activation (sGC [2]): activated both Fe^2+-sGC and Fe^3+-sGC

Cc1ccc(C)c(OCCCCCC(=O)O)c1 [Compound 4d, 6-(2,5-dimethylphenoxy)hexanoic acid]
activation of Fe3+-sGC [1]: diminished | shape of the activation curve [1]: typical S-shaped pattern | activation of Fe2+-sGC [4]: tolerated | sGC activation (sGC [2]): activated both Fe^2+-sGC and Fe^3+-sGC

Cc1ccc(C)c(NCCCC(C)(C)C(=O)O)c1 [Compound 7a, 5-((2,5-dimethylphenyl)amino)-2,2-dimethylpentanoic acid]
shape of the activation curve [1]: typical S-shaped pattern | sGC activation (sGC [2]): activated both Fe^2+-sGC and Fe^3+-sGC

Cc1ccc(C)c(N(CCCC(C)(C)C(=O)O)C(=O)CCCCC(=O)N(CCCC(C)(C)C(=O)O)c2cc(C)ccc2C)c1 [Compound 11, 5,5’-(adipoylbis((2,5-dimethylphenyl)azanediyl))bis(2,2-dimethyl-pentanoic acid)]
shape of the activation curve [1]: typical S-shaped pattern | sGC activation (sGC [2]): activated both Fe^2+-sGC and Fe^3+-sGC; also recorded: exhibited sGC activation

Cc1ccc(C)c(N(CCCC(C)(C)C(=O)O)C(=O)CCC(=O)O)c1 [Compound 10d, 5-(3-carboxy-N-(2,5-dimethylphenyl)propanamido)-2,2-dimethylpentanoic acid]
activation of Fe3+-sGC [1]: weak, yet statistically significant activation

Cc1ccc(C)c(OCC(=O)O)c1 [Compound 4a, 2-(2,5-dimethylphenoxy)acetic acid]
sGC activation (sGC [2]): not conducive to sGC activation

From paper PMC8511081 (European journal of medicinal chemistry, 2021)
